Consider 26 compounds from ChEMBL document CHEMBL1149140, “Orally bioavailable competitive CCR5 antagonists” (J Med Chem, 2004).

Series [1] has as its target T1, C-C chemokine receptor type 5 (Homo sapiens, UniProt P51681). The series is described as follows: Antagonistic activity against human C-C chemokine receptor type 5. Type of series: functional. Put shortly:
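SPA radioligand binding using membranes from CHO cells transfected with human or cynomolgus CCR5. Buffer was 50 mM HEPES, 6 mM CaCl2, 12 mM MgCl2, 100 mM NaCl and 0.5% BSA. Incubated 2 h shaking at room temperature. Nonspecific binding defined with 100 nM unlabeled MIP-1α. IC50 reported.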

Series [2] has as its target T1, C-C chemokine receptor type 5. Briefly: Rises in intracellular [Ca2+] levels by using [Ca2+] sensitive Fluo4 dye in C-C chemokine receptor type 5-transfected CHO cells. Type of series: functional, cell-based. Put shortly:
(§1)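 CCR5-transfected CHO cells were loaded with 4 µM Fluo4 for 1 h at 37 °C (HBSS, 20 mM HEPES pH 7.4, 0.1% BSA, 2.5 mM probenecid), then washed. Compound preincubated 2 h at room temperature. Baseline read 20 s on FLIPR, then MIP-1α added (final 10 nM) and recorded 3 min. IC50 from concentration-dependent reduction of Fmax−Fmin.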

The subject of series [3] is Rattus norvegicus. The series is described as follows: AUC in rats at a dose of […] mg/kg. It counts as ADME, organism-based, Plasma. The conditions noted are these: in vivo, 1 mg/kg.
Series [4] in a line: Cmax in monkeys at a dose of […] mg/kg. Type of series: ADME, organism-based. Conditions: simiiformes, in vivo, 1 mg/kg.
Series [5] is described as follows: Mean residence time in monkeys. Conditions: simiiformes, in vivo. Type of series: ADME, organism-based.
Series [6] in a line: Mean residence time was determined. Type of series: ADME, organism-based. Conditions: in vivo.
Series [7] is described as follows: AUC in monkeys at a dose of […] mg/kg. Type of series: ADME, organism-based, Plasma. Conditions: simiiformes, in vivo, 1 mg/kg.
Series [8] is described as follows: (§2) Compound was evaluated for rises in intracellular [Ca2+] levels pre-incubation at 2.5 min in [Ca2+] Mobilization Assay. Type of series: functional, cell-based. Put shortly:
(§3)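 Fluo4-loaded CCR5-transfected CHO cells on FLIPR. Baseline read 20 s, then compound added and monitored 2.5 min, then MIP-1α agonist (final 10 nM) added and fluorescence recorded 3 min. IC50 from inhibition of the MIP-1α-induced fluorescence rise.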

Series [9] is described as follows: Oral bioavailability in rat. It counts as ADME, organism-based. Conditions: in vivo.
Series [10] can be described thus: Oral bioavailability. Type of series: ADME, organism-based. Conditions: eutheria, in vivo.
Series [11] in a line: Tmax in monkeys. Type of series: ADME. The conditions noted are these: simiiformes, in vivo.
Series [12] is described as follows: Cmax in rats at a dose of […] mg/kg. It counts as ADME, organism-based. The conditions noted are these: rat, in vivo, 1 mg/kg.
Series [13] in a line: Compound was evaluated for rises in intracellular [Ca2+] levels pre-incubation at 2 hr in [Ca2+] Mobilization Assay. Type of series: functional, cell-based. Put shortly: as §1
Series [14] in a line: Compound was evaluated for rises in intracellular [Ca2+] levels by using [Ca2+] sensitive Fluo4 dye in CCR5-transfected CHO cells. It counts as functional, cell-based. The method in brief:
as §1

A short description of series [15]: Mean residence time in rat. Type of series: ADME, organism-based. The conditions noted are these: in vivo.
The target in series [16] is CCR5 (Macaca fascicularis). The series is described as follows: Antagonistic activity against cynomolgus monkey C-C chemokine receptor type 5.
Series [17] is described as follows: Tmax in rats. The conditions noted are these: rat, in vivo. It counts as ADME, organism-based.
Series [18] is filed under the species Homo sapiens. The description is as §2. Type of series: functional, organism-based. The method in brief:
as §3

The nature of series [19]: Mean residence time in rats. It counts as ADME, organism-based. Conditions: rat, in vivo.

The structures appear in SMILES notation.

Usually IC50 stands for the midpoint of a concentration-inhibition curve. The term Cmax denotes the highest concentration seen after dosing. The term MRT denotes the average time that molecules of a dose stay in the body. One may read the bioavailability as the share of a dose that reaches the circulation, judged against a reference dose that is usually intravenous. For orientation: Tmax means the time from dosing to the highest level.

T1 sequence (P51681 whole entry): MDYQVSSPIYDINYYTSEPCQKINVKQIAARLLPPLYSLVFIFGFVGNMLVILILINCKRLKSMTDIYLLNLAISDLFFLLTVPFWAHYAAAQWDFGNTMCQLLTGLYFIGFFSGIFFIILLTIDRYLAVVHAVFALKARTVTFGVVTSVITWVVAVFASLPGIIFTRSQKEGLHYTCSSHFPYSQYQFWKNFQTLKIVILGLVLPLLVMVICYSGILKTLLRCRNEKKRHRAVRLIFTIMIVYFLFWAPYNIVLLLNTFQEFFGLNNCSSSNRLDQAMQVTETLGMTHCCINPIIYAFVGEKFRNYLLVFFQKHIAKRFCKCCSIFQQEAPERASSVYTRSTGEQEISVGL

As for `Cc1cccc(C)c1C(=O)N1CCC(C)(N2CCC(Nc3cccc4ccn(C)c34)CC2)CC1`, the IC50 in series [1] was determined as 102 nM; in series [2], 2170 nM.

Take `Cc1cccc(C)c1C(=O)N1CCC(C)(N2CCC(N(Cc3ccccc3)c3ccccc3)CC2)CC1`: the results for the AUG in series [3] and in [7] were 569 ng·h/mL and 33 ng·h/mL, respectively. In addition, the Cmax turned out to be 7 ng/mL in series [4] and 90 ng/mL in series [12]. The MRT in series [5] came to 4.1 h; in [6] it was 8.9 h. Moreover, the IC50 in series [8] was 200 nM. Also, the bioavailability in series [9] came to 85%; in [10] it was 4%. Moreover, the Tmax in series [11] is 0.5 h.

In turn, `CN(C)C(=O)c1ccccc1C(=O)N1CCC(C)(N2CCC(N(c3ccccc3)c3ccccc3)CC2)CC1` registered an IC50 in [1] of more than 100 nM.

In [1], `Cc1cccc(C)c1C(=O)N1CCC(C)(N2CCC(N(Cc3ccccc3)Cc3ccccc3)CC2)CC1` yielded an IC50 of 75 nM.

On to `Cc1cc[n+]([O-])c(C)c1C(=O)N1CCC(C)(N2CCC(N(Cc3ccccc3C#N)c3ccccc3)CC2)CC1`, for which the IC50 in series [1] is 80 nM; in [2] it was more than 3000 nM.

Consider `CC1(N2CCC(N(c3ccccc3)c3ccccc3)CC2)CCN(C(=O)C2CCCCC2)CC1`, for which the IC50 in series [1] came to 408 nM; in [2] it was 580 nM.

As to `Cc1cc[n+]([O-])c(C)c1C(=O)N1CCC(C)(N2CCC(N(c3ccccc3)c3ccccc3)CC2)CC1`, the IC50 in series [8] was 33 nM; in series [1] it was 3.3 nM; in series [2], 16 nM; in series [13], 16 nM.

Take `Cc1nc[n+]([O-])c(C)c1C(=O)N1CCC(C)(N2CCC(N(c3ccccc3)c3ccccc3)CC2)CC1`: the AUG in series [3] stood at 1030 ng·h/mL; in [7], 1550 ng·h/mL. Moreover, the Cmax in series [4] and in series [12] was 91 ng/mL in each case. Further, the MRT in series [5] amounted to 5.1 h; in [6], 6 h. The values for the bioavailability in [9] and in series [10] were 94% and 58%, respectively.

For the compound `Cc1cc[n+]([O-])c(C)c1C(=O)N1CCC(N2CCC(N(c3ccccc3)c3ccccc3)CC2)CC1`, the IC50 in series [1] came to 9 nM; in series [2] it was 127 nM.

Turning to `COc1cccc(OC)c1C(=O)N1CCC(C)(N2CCC(N(c3ccccc3)c3ccccc3)CC2)CC1`, in series [1], half-maximal inhibition (IC50) required 42 nM.

Take `Cc1ccnc(C)c1C(=O)N1CCC(C)(N2CCC(N(c3ccccc3)c3ccccc3)CC2)CC1`: inhibition in [8] was half-maximal at 114 nM (IC50).

On to `Cc1cccc(C)c1C(=O)N1CCC(C)(N2CCC(Nc3ccc(C(F)(F)F)cc3)CC2)CC1`, for which the IC50 in series [1] turned out to be 0.8 nM; in series [2], 27.3 nM.

Turning to `Cc1ccccc1C(=O)N1CCC(C)(N2CCC(N(c3ccccc3)c3ccccc3)CC2)CC1`, the IC50 in series [1] is 7.8 nM; in [2] it was 67 nM.

`Cc1cccc(C)c1C(=O)N1CCC(C)(N2CCC(Nc3ccc(-c4ccccc4)cc3)CC2)CC1`: in series [1], half-maximal inhibition (IC50) required 460 nM.

In series [3], `CC1(N2CCC(N(c3ccccc3)c3ccccc3)CC2)CCN(C(=O)c2cccc3ccccc23)CC1` showed an AUG of 518 ng·h/mL. The Cmax in [4] was 70 ng/mL. For the same compound, the IC50 turned out to be 610 nM in series [8], 29.4 nM in series [14] and 29 nM in series [13]. In series [9], the bioavailability came to 100%. In series [15], the MRT is 14.4 h.

In [1], `COc1cc(CN(c2ccccc2)C2CCN(C3(C)CCN(C(=O)c4c(C)cc[n+]([O-])c4C)CC3)CC2)cc(OC)c1OC` yielded an IC50 of more than 1000 nM.

As to `Cc1cccc(C)c1C(=O)N1CCC(C)(N2CCC(NCc3ccccc3)CC2)CC1`, the IC50 in [1] and in [2] was more than 1000 nM throughout.

On to `Cc1cccc(C)c1C(=O)N1CCC(C)(N2CCC(N(Cc3ccccc3)c3ccc(Br)cc3)CC2)CC1`, for which the IC50 in [8] came to 1450 nM; in series [1], 2.3 nM; in series [2], 15.6 nM; in series [13] it was 28 nM.

As to `Cc1cccc(C)c1C(=O)N1CCC(C)(N2CCC(Nc3ccc4ccn(C)c4c3)CC2)CC1`, the IC50 in series [1] is 91 nM; in [2] it was 1680 nM.

Consider `Cc1cc(C)c(S(=O)(=O)N2CCC(C)(N3CCC(N(c4ccccc4)c4ccccc4)CC3)CC2)c(C)c1`, for which the IC50 in series [1] was found to be 41 nM.

With `CC1(N2CCC(N(c3ccccc3)c3ccccc3)CC2)CCN(C(=O)c2c[nH]c3ccccc23)CC1`, the figures for the IC50 in series [1] and in series [2] were 48 nM and 283 nM, respectively.

The compound `Cc1nc(-c2ccncc2)nc(C)c1C(=O)N1CCC(C)(N2CCC(N(c3ccccc3)c3ccccc3)CC2)CC1` displayed an AUG in series [3] of 513 ng·h/mL. This compound had an MRT in series [6] of 5.8 h. Also, the IC50 in series [8] amounted to 125 nM; in series [1], 2.8 nM; in series [2] it was 30 nM; in series [16], 7.9 nM; in [13], 24.6 nM. The bioavailability in series [10] worked out at 57%. Further, the Tmax in series [17] came out at 0.5 h. Besides, the peak concentration (Cmax) in [12] amounted to 73 ng/mL.

Turning to `Cc1nc(-c2ccccc2)nc(C)c1C(=O)N1CCC(C)(N2CCC(N(c3ccccc3)c3ccccc3)CC2)CC1`, the Cmax in series [4] was found to be 12 ng/mL. In [7], this compound displayed an AUG of 115 ng/mL/h. The bioavailability is 86% in [9] and 0% in series [10].

In the case of `Cc1ncnc(C)c1C(=O)N1CCC(C)(N2CCC(N(c3ccccc3)c3ccccc3)CC2)CC1`, the IC50 in series [18] worked out at 28 nM; in series [13] it was 8 nM.

Regarding `Cc1cccc(C)c1C(=O)N1CCC(C)(N2CCC(Nc3ccccc3)CC2)CC1`, in series [1], half-maximal inhibition (IC50) required 100 nM.

With `Cc1cccc(C)c1C(=O)N1CCC(C)(N2CCC(N(c3ccccc3)c3ccccc3)CC2)CC1`, the AUG in series [3] was determined as 664 ng·h/mL. Further, in [4], the Cmax stood at 81 ng/mL. Besides, the MRT in series [19] stood at 6.9 h. The compound also had an IC50 in series [8] of 250 nM. Moreover, the results for the bioavailability in [9] and in series [10] were 62% and 0%, respectively. In addition, the Tmax in series [17] worked out at 0.5 h.
